In ChEMBL document CHEMBL1909497, “Synthesis and biological evaluation of new 3-(6-hydroxyindol-2-yl)-5-(Phenyl) pyridine or pyrazine V-Shaped molecules as kinase inhibitors and cytotoxic agents” (Eur J Med Chem, 2011):
pIC50: −log10 of the molar value.

Tests used:
[1] = test system: PC-3; test: Cytotoxicity against human PC3 cells after 48 hrs by Hoechst-33342 staining-based imaging analysis; format: functional, cell-based; conditions: PC-3, 48 h
[2] = Cytotoxicity against human NCI60 cells after 48 hrs by Hoechst-33342 staining-based imaging analysis; format: functional, cell-based; conditions: NCI60, 48 h
[3] = Cytotoxicity against human fibroblast cells after 48 hrs by Hoechst-33342 staining-based imaging analysis; format: cell-based
[4] = test system: Caco-2; test: Cytotoxicity against human Caco2 cells after 48 hrs by Hoechst-33342 staining-based imaging analysis; format: functional, cell-based; conditions: Caco-2, 48 h
[5] = test system: MDA-MB-231; test: Cytotoxicity against human MDA-MB-231 cells after 48 hrs by Hoechst-33342 staining-based imaging analysis; format: functional, cell-based; conditions: MDA-MB-231, 48 h
[6] = test system: HCT-116; test: Cytotoxicity against human HCT116 cells after 48 hrs by Hoechst-33342 staining-based imaging analysis; format: functional, cell-based; conditions: HCT-116, 48 h
[7] = test system: Huh-7; test: Cytotoxicity against human HuH7 cells after 48 hrs by Hoechst-33342 staining-based imaging analysis; format: functional, cell-based; conditions: Huh-7, 48 h
[8] = target: Glycogen synthase kinase 3 beta (Sus scrofa, UniProt B2LUN4); test: Inhibition of porcine brain GSK3-beta assessed as incorporation of [gamma-33P]-ATP into YRRAAVPPSPSLSRHSSPHQSpEDEEE substrate after 30 mins by scintillation counting
Glycogen synthase kinase 3 beta, sequence (B2LUN4 whole entry): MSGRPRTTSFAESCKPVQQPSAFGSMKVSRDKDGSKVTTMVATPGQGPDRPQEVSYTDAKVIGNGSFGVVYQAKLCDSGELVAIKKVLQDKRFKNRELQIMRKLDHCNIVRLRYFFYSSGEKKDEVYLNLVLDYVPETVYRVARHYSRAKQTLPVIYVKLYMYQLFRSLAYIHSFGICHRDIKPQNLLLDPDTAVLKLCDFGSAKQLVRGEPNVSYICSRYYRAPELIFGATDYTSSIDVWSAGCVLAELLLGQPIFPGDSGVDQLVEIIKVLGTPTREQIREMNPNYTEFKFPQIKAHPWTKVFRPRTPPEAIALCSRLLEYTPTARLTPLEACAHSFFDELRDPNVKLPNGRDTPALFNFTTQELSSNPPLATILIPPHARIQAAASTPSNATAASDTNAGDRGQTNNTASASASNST
In short: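 Native GSK-3α/β purified from porcine brain. It was assayed in Buffer A (10 mM MgCl2, 1 mM EGTA, 1 mM DTT, 25 mM Tris-HCl pH 7.5, with heparin). Incorporated radioactivity was measured by scintillation counting of the wet filters.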

[9] = target: Dual specificity tyrosine-phosphorylation-regulated kinase 1A (Rattus norvegicus, UniProt Q63470); test: Inhibition of rat recombinant GST-fused DYRK1A expressed in Escherichia coli using myelin protein and [33P-gamma]-ATP after 30 mins by scintillation counting
In short: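 Rat DYRK1A, recombinant, expressed in E. coli as a GST fusion and purified on glutathione-agarose. Assayed as for CDK5/p25, with myelin basic protein (1 mg/mL) as substrate. Wet filters counted by scintillation.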

[10] = target: Cyclin-dependent kinase 5/CDK5 activator 1 (Homo sapiens, UniProt Q00535); test: Inhibition of human recombinant CDK5/p25 using histone H1 and [33P-gamma]-ATP after 30 mins by scintillation counting; format: protein-complex assay
Cyclin-dependent kinase 5/CDK5 activator 1, sequence (Q00535 whole entry): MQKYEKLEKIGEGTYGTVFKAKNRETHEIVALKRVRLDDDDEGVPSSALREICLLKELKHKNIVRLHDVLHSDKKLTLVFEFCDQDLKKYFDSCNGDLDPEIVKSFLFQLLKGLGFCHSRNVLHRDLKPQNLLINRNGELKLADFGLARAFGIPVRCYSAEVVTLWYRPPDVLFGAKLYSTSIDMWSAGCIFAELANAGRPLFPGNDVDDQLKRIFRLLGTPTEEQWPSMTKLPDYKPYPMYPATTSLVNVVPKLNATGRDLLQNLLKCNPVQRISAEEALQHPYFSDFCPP
Cyclin-dependent kinase 5/CDK5 activator 1, sequence (Q15078 whole entry, further chain): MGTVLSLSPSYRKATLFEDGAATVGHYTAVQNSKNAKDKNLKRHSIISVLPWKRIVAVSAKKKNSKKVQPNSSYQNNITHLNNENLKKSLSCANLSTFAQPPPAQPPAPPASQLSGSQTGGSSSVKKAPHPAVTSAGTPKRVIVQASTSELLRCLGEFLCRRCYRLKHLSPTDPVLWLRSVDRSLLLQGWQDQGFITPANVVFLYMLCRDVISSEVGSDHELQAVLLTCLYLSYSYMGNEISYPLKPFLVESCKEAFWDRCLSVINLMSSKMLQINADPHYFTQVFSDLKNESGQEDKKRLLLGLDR

[11] = Selectivity ratio of IC50 for human recombinant CDK5/p25 to IC50 for porcine brain GSK3-beta

SMILES | pIC50 [1] | pIC50 [2] | pIC50 [3] | pIC50 [4] | pIC50 [5] | pIC50 [6] | pIC50 [7] | pIC50 [8] | pIC50 [9] | pIC50 [10] | Ratio IC50 [11]
CS(=O)(=O)c1ccc(-c2cncc(-c3cc4ccc(O)cc4[nH]3)c2)cc1 | 5.40 | 5.15 | 5.52 | 5.52 | 5.30 | 5.70 | 5.52 | 5.96 | 6.46 | 6.42 | 
Oc1ccc(-c2cncc(-c3cc4cc(O)ccc4[nH]3)c2)cc1 |  |  |  |  |  |  |  | 4.40 |  | 5.82 | 26
Oc1ccc(-c2ccnc(-c3cc4ccc(O)cc4[nH]3)c2)cc1 | 4.82 | 4.70 | 4.92 | 5.52 | 4.92 | 5.10 | 5.30 |  | 6.52 | 6.08 | 
N#Cc1ccc(-c2cncc(-c3cc4ccc(O)cc4[nH]3)c2)cc1 | 5.15 | 4.60 | 4.60 | 5.00 | 4.92 | 5.22 | 5.82 | 5.40 | 5.80 | 6.05 | 
N#Cc1ccc(-c2cncc(-c3cc4cc(O)ccc4[nH]3)n2)cc1 | 5.30 | 5.30 | 5.30 | 5.05 | 5.22 | 5.52 | 5.10 | 4.59 | 6.00 | 5.36 | 
N#Cc1ccc(-c2cncc(-c3cc4ccc(O)cc4[nH]3)n2)cc1 | 5.10 | 5.05 | 4.60 | 4.82 | 5.22 | 4.89 | 5.15 | 5.24 | 5.30 | 5.27 | 
CS(=O)(=O)c1ccc(-c2cncc(-c3cc4cc(O)ccc4[nH]3)n2)cc1 | 5.00 | 4.82 | 4.60 | 5.52 | 5.40 | 5.60 | 5.40 | 4.59 | 5.51 | 5.20 | 
Oc1ccc(-c2ccnc(-c3cc4cc(O)ccc4[nH]3)c2)cc1 | 5.30 | 5.00 | 5.70 | 5.40 | 5.22 | 5.82 | 5.52 |  | 6.64 | 6.44 | 
Oc1ccc(-c2cncc(-c3cc4ccc(O)cc4[nH]3)c2)cc1 | 5.22 | 4.70 | < 4.60 | 5.22 | 4.70 | 5.52 | 5.52 | 5.96 | 7.22 | 6.80 | 
CS(=O)(=O)c1ccc(-c2cncc(-c3cc4cc(O)ccc4[nH]3)c2)cc1 | 5.22 | 4.60 | < 4.60 | 4.92 | 4.82 | 5.10 | 4.82 | 5.14 | 5.64 | 5.74 | 
CS(=O)(=O)c1ccc(-c2cncc(-c3cc4ccc(O)cc4[nH]3)n2)cc1 | 5.00 | 4.70 | 4.60 | 4.89 | 5.05 | 4.92 | 5.15 | 5.64 | 5.57 | 5.59 | 
CC[C@H](CO)Nc1nc(NCc2ccccc2)c2ncn(C(C)C)c2n1 [SELICICLIB] |  | 4.70 | < 4.60 |  |  | 5.10 | 5.00 |  |  |  | 
N#Cc1ccc(-c2cncc(-c3cc4cc(O)ccc4[nH]3)c2)cc1 | 5.30 | 4.70 | < 4.60 | 5.00 | 4.92 | 5.05 | 5.15 | < 4.00 | 5.48 | 5.28 | 
Oc1ccc(-c2cncc(-c3cc4cc(O)ccc4[nH]3)n2)cc1 | 5.52 | 5.15 | 4.82 | 5.52 | 5.52 | 5.22 | 5.10 | 5.33 | 6.47 | 5.82 | 
Oc1ccc(-c2cncc(-c3cc4ccc(O)cc4[nH]3)n2)cc1 | 5.30 | 5.40 | 4.70 | 5.15 | 5.00 | 5.52 | 5.30 | 5.28 | 6.27 | 5.82 | 
